Bioassay records deposited in PubChem BioAssay by several laboratories.
Rad51 HR inh – human RAD51 strand exchange inhibitors, primary screen, biochemical, fluorescence | hRad51 DNA strand exchange, fluorescence dequenching | inhibition, % at 10 µM | 200,000 compounds, 0.085% hits | AID 1385, 2008;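 active = inhibition above 40% at the single screening dose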
Target sequence (Q06609 whole entry, looked up): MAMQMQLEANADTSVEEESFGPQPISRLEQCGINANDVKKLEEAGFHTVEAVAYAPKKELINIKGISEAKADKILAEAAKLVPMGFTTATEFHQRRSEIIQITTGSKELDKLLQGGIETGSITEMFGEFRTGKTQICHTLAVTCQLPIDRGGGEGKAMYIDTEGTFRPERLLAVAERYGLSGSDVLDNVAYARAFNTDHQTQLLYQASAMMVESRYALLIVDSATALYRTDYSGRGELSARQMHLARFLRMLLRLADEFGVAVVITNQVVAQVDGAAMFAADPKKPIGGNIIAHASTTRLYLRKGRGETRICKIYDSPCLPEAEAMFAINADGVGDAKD
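Assay system: Human Rad51 nucleoprotein filaments preassembled on unlabelled ssDNA | Reagent: Donor/quencher-labelled 47-bp dsDNA substrate | Doses: One concentration, 10 µM final | Times: 37 °C 15-min filament assembly, 30-min compound preincubation, 15-min exchange | Technique: Fluorescein emission 520 nm, excitation 485 nm | Benchmarks: Plate control and blank wells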
FXN GAA850 act – FXN promoter activators, primary screen, cell-based, luciferase luminescence, HEK293 lucGAA850. HEK293 lucGAA850 FXN promoter luciferase reporter, 24 h; percent of 10 µM SAHA response. 360,000 compounds, 0.56% hits. activation, % at 6 µM. AID 540364, 2011;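 active = activation above the average of all compounds screened plus 3 SD, cutoff fixed separately per campaign, cut at about 7.5% in these data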
HIF act – HIF pathway transcriptional activators, primary screen, cell-based, U2OS HRE-luciferase, luminescence; U2OS HRE-luciferase reporter; normalized: DMSO 0%, desferrioxamine 100%; activation, % at 7.5 µM (by protocol); 300,000 compounds, 0.32% hits;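 active = mean activation of at least 10% of the iron chelator positive control signal, with at least half of replicates also reaching 10%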
Hsp70 act – Hsp70 transcriptional activators, primary screen, cell-based, HeLa, Hsp70 promoter luciferase, luminescence, 10 µM; HeLa Hsp70 promoter luciferase reporter; scaled: vehicle 0, proteasome-inhibitor control 100%; activation, % at 10 µM; 200,000 compounds, 0.04% hits; AID 1203, 2008;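 active = activation above the mean across all tested compounds plus 3 SD, cutoff set per campaign, cut at about 5.5% in these data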
TAG inh – inhibitors of triacylglycerol accumulation, primary screen, cell-based, uHTS, fluorescence, H9c2; inhibition, % at 12.5 µM; H9c2 cells, Nile Red lipid (TAG) fluorescence; cells loaded with 200 µM oleic acid; 230,000 compounds, 0.66% hits;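 active = pattern-corrected inhibition of lipid staining of at least 50% with the nuclear-stain viability signal not falling by more than 50%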
ABHD5 PLIN5 PPI – ABHD5-PLIN5 interaction inhibitors, primary screen, cell lysate, split luciferase complementation, luminescence. Split G. princeps luciferase complementation, 4 h. inhibition, % at 4 µM. Perilipin-5 (Homo sapiens) + 1-acylglycerol-3-phosphate O-acyltransferase ABHD5 (Homo …. 360,000 compounds, 0.78% hits;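 active = inhibition above the mean inhibition across every tested compound plus 3 SD, cut at about 22% in these data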
TAG conf – triacylglycerol accumulation inhibitors, retest, confirmation, cell-based, single concentration, Nile Red fluorescence, H9c2; inhibition, % at 12.5 µM; 990 compounds, 71% hits; shares compounds with TAG inh; H9c2 lipid accumulation; cells loaded with 200 µM oleic acid;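 active = mean inhibition across replicates of 40% or more; inactive = mean inhibition below 40%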
Each line names hits and unclear results; the compound was inactive in the other large screens (follow-up assays come after a bar, where shown); ! = not active in a repeat. A selection: hits, their analogues and other compounds. The true share with any hit is near 1.9%.

Cn1ncc2c(Nc3ccc([N+](=O)[O-])cc3)nc(Cl)nc21	none (no result: Hsp70 act, TAG inh)
O=C1CCCc2ccccc2N1Cc1cccc(F)c1	none
C=CCOc1cccc(/C=C/c2nc3ccccc3c(=O)[nH]2)c1	none (no result: Rad51 HR inh, Hsp70 act, TAG inh)
Cc1cccc2nc(CSc3ccccc3N)cn12	none
NCCC(=O)N1c2ccccc2Sc2ccc(Cl)cc21	TAG inh 68 (no result: Rad51 HR inh, Hsp70 act) | TAG conf inactive
C[C@H](O)[C@@H]1CN2CCc3c([nH]c4ccc(-c5ccc6c(c5)OCO6)cc34)[C@@H]2C[C@@H]1N(C)C(=O)Nc1ccc(F)cc1	TAG inh 82 (no result: Rad51 HR inh, HIF act, Hsp70 act) | TAG conf 69
COC(=O)[C@]1(CC(C)C)N[C@H](c2ccc(-c3ccc(F)cc3)cc2)[C@@H]2C(=O)N(C)C(=O)[C@@H]21	TAG inh 56 (no result: Rad51 HR inh, Hsp70 act) | TAG conf 43
Cc1cccc(-c2ccc3[nH]c4c(c3c2)CCN2C[C@@H]([C@H](C)OC(=O)Nc3ccccc3C)[C@@H](N(C)C(=O)Nc3ccccc3C)C[C@@H]42)c1	TAG inh 54 (no result: Rad51 HR inh, HIF act, Hsp70 act) | TAG conf 66
COc1cc(NC(=O)c2csc(N)n2)cc(C(=O)Nc2cccc(C(F)(F)F)c2)c1	TAG inh 59! (no result: Hsp70 act) | TAG conf 50
CC(C)(C)CC(=O)Nc1cc(S(=O)(=O)N2CCCCCC2)ccc1Cl	none (no result: Rad51 HR inh, TAG inh)
O=C(CSc1ccc2nc(-c3ccccc3)cn2n1)NCC1CCCO1 (stereo unspecified)	none (no result: Rad51 HR inh, Hsp70 act, TAG inh)
O=C1[C@H](Cc2ccccc2)NCC=CC[C@H](c2ccc(Cl)cc2)N1Cc1ccccc1	none (no result: Rad51 HR inh, HIF act, Hsp70 act)
Cn1c2ccccc2c(=O)c2cc(C#CC3(O)CCCCC3)ccc21	none (no result: Rad51 HR inh, Hsp70 act)
CCCCCCCCCn1c2c(c(=N)c3c1CCC3)CCCC2	none (no result: TAG inh)
Cc1sc(NC(=O)c2cccc([N+](=O)[O-])c2)c(C(N)=O)c1-c1ccc(C(C)(C)C)cc1	TAG inh 82 | TAG conf inactive
CCCc1cc(N2CCCC2)n2nc(C)c(-c3ccccc3)c2n1	TAG inh 66 | TAG conf 41
O=C(CCC1CCCC1)Nc1ccc(OCC(=O)N2CCOCC2)cc1	TAG inh 51 | TAG conf inactive
COc1cc(C#Cc2c(-c3cncn3C)n(C)c3ccc(-c4cnc(N5CCOCC5)nc4)cc23)cc(OC)c1	TAG inh 73 (no result: Rad51 HR inh, HIF act, Hsp70 act) | TAG conf 65
C=CC[C@@H](CC(=O)N[C@H](CO)Cc1ccccc1)C(=O)N[C@H](COC(=O)[C@@H](CC=C)Cc1ccc(F)cc1)C(C)(C)C	TAG inh 95 (no result: Rad51 HR inh, HIF act, Hsp70 act) | TAG conf inactive
COc1cc(C2c3cc4c(cc3C(O)C3COCC23)OCO4)cc(OC)c1OC (stereo unspecified)	none (no result: Rad51 HR inh, HIF act, Hsp70 act)
CCCCCC(/C=N/Nc1ccc(S(=O)(=O)N2CCOCC2)cc1[N+](=O)[O-])=C\c1ccccc1	TAG inh 59 | TAG conf 63
NC(=O)c1cc(-c2ccccc2)nc(N2CCOCC2)n1	TAG inh 52 | TAG conf 60
O=S(=O)(c1ccc(OCC(O)CNC23CC4CC(CC(C4)C2)C3)c(Cl)c1)N1CCOCC1 (stereo unspecified)	TAG inh 59 | TAG conf inactive
COc1ccc(-c2cc(CNc3nc(NC(C)C)nc4cc(-c5ccccc5)sc34)on2)cc1	TAG inh 96 (no result: Rad51 HR inh, HIF act, Hsp70 act) | TAG conf 79
CCN(C(=O)COC(=O)c1cc(-c2ccccc2)nc2c1c(C)nn2-c1ccc(C)cc1)C1CCS(=O)(=O)C1 (stereo unspecified)	TAG inh 55 | TAG conf 69
CCN1C(=O)[C@H]2[C@@H](c3ccc(-c4cccc(Cl)c4)cc3)N[C@@](Cc3ccccc3)(C(=O)OC)[C@H]2C1=O	TAG inh 51 (no result: Rad51 HR inh, Hsp70 act) | TAG conf 60
COC(=O)[C@]1(C)N[C@H](c2ccc(-c3ccc(Cl)c(Cl)c3)c(OC)c2)[C@@H]2C(=O)N(C)C(=O)[C@@H]21	TAG inh 51 (no result: Rad51 HR inh, Hsp70 act) | TAG conf inactive
COc1ccc(-c2ccc3[nH]c4c(c3c2)CCN2C(=O)[C@@H]([C@H](C)O)[C@@H](N(C)C(=O)Nc3cc(Cl)cc(Cl)c3)C[C@@H]42)cc1	TAG inh 62 (no result: Rad51 HR inh, HIF act, Hsp70 act) | TAG conf 63
COc1ccccc1NC(=O)CSc1nc(=O)n(CCN2CCOCC2)c2c1CCC2	none (no result: Rad51 HR inh, Hsp70 act)
Cc1ccccc1-c1nc(CS(=O)CC(=O)NCc2ccccn2)c(C)o1 (stereo unspecified)	none (no result: Rad51 HR inh, Hsp70 act, TAG inh)
CCOc1ccccc1/C=C\c1nc(O)c([N+](=O)[O-])c(=O)[nH]1	none (no result: Rad51 HR inh, Hsp70 act, TAG inh)
C#Cc1ccc([C@H]2C=C(C(=O)NCc3nc4ccccc4[nH]3)O[C@@H](OCC)[C@@H]2CCCO)cc1	none (no result: Hsp70 act, TAG inh)
Cn1c(=O)oc2cc(S(=O)(=O)N3CCC(C(=O)NCc4ccccc4)CC3)ccc21	none (no result: Rad51 HR inh, Hsp70 act)
Cc1ccc2nc(/C(C#N)=C\c3ccc(Oc4ccc(C(F)(F)F)cc4[N+](=O)[O-])cc3)[nH]c2c1	none (no result: TAG inh)
COC(=O)[C@]1(CC(C)C)N[C@H](c2ccc(-c3ccc(OC)cc3)cc2)[C@@H]2C(=O)N(C)C(=O)[C@@H]21	TAG inh 54 (no result: Rad51 HR inh, Hsp70 act) | TAG conf inactive
NC(=O)c1ccccc1NC(=O)CSc1nc2ccccc2c(=O)[nH]1	none (no result: Rad51 HR inh, Hsp70 act)
CCCCN(C(=O)CSCC(=O)Nc1ccc(C)cc1)c1c(N)n(CC(C)C)c(=O)[nH]c1=O	none (no result: Rad51 HR inh, HIF act, Hsp70 act)
O=[N+]([O-])c1ccc(-c2ccc(S(=O)(=O)NCCN3CCCC3)cc2)cc1	none (no result: TAG inh)
CCN(CC)CCn1c(SCC(=O)Nc2cccc(OC)c2)nc2c(sc3ccccc32)c1=O	TAG inh 52 | TAG conf 54
COC1=Nc2ccccc2N2CCN=C12	none (no result: Rad51 HR inh, FXN GAA850 act, HIF act, Hsp70 act, TAG inh)
O=C(N/N=C/c1ccc(OC(=O)c2ccc(Br)cc2)cc1)c1ccncc1	none (no result: Rad51 HR inh, Hsp70 act, TAG inh)
COCCNC(=O)CN1N=C(c2ccc(C)cc2)CCC1=O	none (no result: Rad51 HR inh, Hsp70 act, TAG inh)
O=C(OCc1ccccc1)N1CCC2CC1c1ccc(-c3cccc(F)c3)cc12 (stereo unspecified)	none (no result: Rad51 HR inh, FXN GAA850 act, HIF act, Hsp70 act, TAG inh)
COc1cc([C@@H]2c3cc4c(cc3[C@H](O)[C@H]3COC(=O)[C@H]23)OCO4)cc(OC)c1OC	TAG inh 50 | TAG conf 49
